Results from PMC4017091 (Bioorganic & medicinal chemistry, 2013).
Entries after “also recorded” stand apart in the source; their conditions may differ.

Columns and labels:
[1] = target: T1, human 5-LOX (Homo sapiens, UniProt P09917); assay: Human 5-LOX inhibition screening UV assay; format: biochemical; details: 50 μM compound; 100 μM linoleic acid substrate; 10 min pre-incubation
T1 sequence (P09917 1-674): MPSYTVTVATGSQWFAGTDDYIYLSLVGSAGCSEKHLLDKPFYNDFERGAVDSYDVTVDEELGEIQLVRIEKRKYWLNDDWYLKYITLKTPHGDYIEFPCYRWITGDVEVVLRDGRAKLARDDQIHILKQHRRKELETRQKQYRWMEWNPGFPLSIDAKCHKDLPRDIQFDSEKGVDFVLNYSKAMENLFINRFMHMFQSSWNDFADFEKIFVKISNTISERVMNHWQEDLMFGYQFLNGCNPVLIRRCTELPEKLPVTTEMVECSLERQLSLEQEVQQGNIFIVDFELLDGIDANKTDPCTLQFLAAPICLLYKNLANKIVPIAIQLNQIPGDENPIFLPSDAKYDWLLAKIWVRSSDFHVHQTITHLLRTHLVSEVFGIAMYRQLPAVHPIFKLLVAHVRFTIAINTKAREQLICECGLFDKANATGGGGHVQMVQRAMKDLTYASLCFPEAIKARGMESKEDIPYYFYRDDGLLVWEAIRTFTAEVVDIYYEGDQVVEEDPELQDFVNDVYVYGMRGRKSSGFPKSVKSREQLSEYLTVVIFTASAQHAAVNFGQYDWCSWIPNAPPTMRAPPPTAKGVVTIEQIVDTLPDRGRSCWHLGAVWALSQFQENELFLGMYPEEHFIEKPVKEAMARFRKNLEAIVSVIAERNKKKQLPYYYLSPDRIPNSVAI
Outline: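 Human 5-LOX was diluted 1:4000 in 50 mM Tris pH 7.5 with 2 mM EDTA and 2 mM CaCl2, plus ATP (2 mM stock). It was pre-incubated 10 min at room temperature with test compound diluted from DMSO stock, or a DMSO-only control. Linoleic acid (20 mM ethanolic stock) was added, and HPOD conjugated diene formation was followed at 234 nm over 20 min. Residual activity was taken relative to the control. Three independent experiments; mean with SD.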

[2] = target: T2, COX-2 (human recombinant) (Homo sapiens, UniProt P35354); assay: COX-2 inhibition screening assay; format: biochemical; details: 50 μM compound; 2 mM arachidonic acid substrate
T2 sequence (P35354 18-604): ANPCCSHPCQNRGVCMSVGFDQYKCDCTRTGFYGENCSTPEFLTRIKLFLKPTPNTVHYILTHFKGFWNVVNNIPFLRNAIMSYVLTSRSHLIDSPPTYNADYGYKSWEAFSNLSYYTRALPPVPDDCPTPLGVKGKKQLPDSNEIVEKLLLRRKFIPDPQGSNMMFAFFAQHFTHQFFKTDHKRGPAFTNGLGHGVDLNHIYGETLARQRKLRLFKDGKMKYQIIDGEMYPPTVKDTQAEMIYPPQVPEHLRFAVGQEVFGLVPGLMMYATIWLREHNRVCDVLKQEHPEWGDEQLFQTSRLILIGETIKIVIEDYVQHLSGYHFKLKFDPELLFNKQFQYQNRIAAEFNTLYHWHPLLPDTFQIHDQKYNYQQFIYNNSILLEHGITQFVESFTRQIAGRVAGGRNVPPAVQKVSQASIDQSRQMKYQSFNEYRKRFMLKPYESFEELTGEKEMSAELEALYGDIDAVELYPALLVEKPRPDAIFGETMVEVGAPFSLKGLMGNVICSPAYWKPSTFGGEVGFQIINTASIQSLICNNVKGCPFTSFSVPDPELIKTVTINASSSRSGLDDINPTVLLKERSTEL
Outline: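 Human recombinant COX-2 was diluted 1:1000 in 0.1 M Tris pH 8.0 with hematin. It was pre-incubated 5 min at room temperature with test compound from a 1.1 mM DMSO solution, or DMSO for the positive control. Freshly made TMPD and then arachidonic acid were added, with no arachidonic acid in negative controls. After 5 more min at room temperature, TMPD oxidation was read at 550 nm. Triplicate; mean with SD.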

[3] = test system: soybean lipoxygenase-1 (SLO-1); details: cited from earlier work
[4] = test system: potato 5-lipoxygenase; details: cited from earlier work
[5] = target: T1, human 5-LOX; assay: Michaelis-Menten enzyme kinetics of human 5-LOX versus ATP or linoleic acid; format: biochemical; details: for type of modulation versus linoleic acid: varied linoleic acid
[6] = target: T3, h-5-LOX (Homo sapiens, UniProt P09917); assay: h-5-LOX activity with arachidonic acid as substrate; format: biochemical; details: 50 μM compound; 100 μM arachidonic acid
T3 sequence (P09917 1-674): T1 sequence (P09917 1-674)

[7] = linoleic acid conversion, non-essential activation model

CCCCCCCCCCCCCCCc1cccc(O)c1C(=O)O [Compound 14, Anacardic acid, reference compound]
effect on h-5-LOX activity (in words) [1]: little inhibition
effect on COX-2 activity (in words) [2]: little inhibition

CCCCCCCCCCc1cccc(O)c1C(=O)O [Compound 15]
effect on h-5-LOX activity (in words) [1]: little inhibition
effect on COX-2 activity (in words) [2]: little inhibition

CCCCCc1cccc(O)c1C(=O)O [Compound 16]
effect on h-5-LOX activity (in words) [1]: little inhibition
effect on COX-2 activity (in words) [2]: little inhibition

CCCCCCCCCCCCCCCc1cc(O)cc(O)c1C(=O)O [Compound 17]
effect on h-5-LOX activity (in words) [1]: slight improvement in the inhibitory potency

CCCCCCCc1ccc(CCc2cc(O)cc(O)c2C(=O)O)cc1 [Compound 19]
effect on soybean lipoxygenase-1 (SLO-1) [3]: allosteric inhibitor

CCCCCCCCCCCCCCOc1cccc(O)c1C(=O)O [Compound 21]
effect on h-5-LOX activity (in words) [1]: neither inhibition nor activation
effect on potato 5-LOX [4]: strong activation; also recorded: allosteric activator

CCCCCOc1ccc(COc2cccc(O)c2C(=O)[O-])cc1.[K+] [Compound 23a, potassium 2-hydroxy-6-((4-(pentyloxy)benzyl)oxy)benzoate]
effect on h-5-LOX activity (in words) [1]: strong activation
α (change in the affinity of substrate binding) [5, 7]: 0.0438
β (change in the catalytic constant) [5, 7]: 1.76
type of modulation versus ATP ([5]; varied ATP, 100 μM linoleic acid): non-competitive activation
type of modulation versus linoleic acid ([5]; 100 μM ATP): non-essential mixed type activation
activation of linoleic acid conversion versus compound concentration ([5]; various concentrations of compound, linoleic acid substrate): concentration dependent activation
Vmax^app ([5]; versus ATP, 12.5 μM 23a, 100 μM linoleic acid): 0.3861 ± 0.0073 µM/s
Vmax^app ([5]; versus ATP, 25 μM 23a, 100 μM linoleic acid): 0.5236 ± 0.0137 µM/s
Vmax^app ([5]; versus linoleic acid, 12.5 μM 23a, 100 μM ATP): 2.39 ± 0.07 µM/s
Vmax^app ([5]; versus linoleic acid, 25 μM 23a, 100 μM ATP): 2.70 ± 0.05 µM/s
modulation of h-5-LOX activity toward arachidonic acid [6]: no modulation; also recorded: no effect

CCCCCCCOc1ccc(COc2cccc(O)c2C(=O)[O-])cc1.[K+] [Compound 23b, Potassium 2-((4-(heptyloxy)benzyl)oxy)-6-hydroxybenzoate]
effect on h-5-LOX activity (in words) [1]: no or little inhibition

CCCCCCCCCOc1ccc(COc2cccc(O)c2C(=O)[O-])cc1.[K+] [Compound 23c, Potassium 2-hydroxy-6-((4-(nonyloxy)benzyl)oxy)benzoate]
effect on h-5-LOX activity (in words) [1]: no or little inhibition

CC(C)CCCC(C)CCOc1ccc(COc2cccc(O)c2C(=O)[O-])cc1.[K+] (stereo not drawn) [Compound 23d, Potassium 2-((4-((3,7-dimethyloctyl)oxy)benzyl)oxy)-6-hydroxybenzoate]
Ki′ (dissociation constant of inhibitor to enzyme-substrate complex) ([5]; linoleic acid conversion, mixed type inhibition model): 140 µM
type of modulation versus linoleic acid ([5]; 100 μM ATP): mixed-type inhibition
Vmax^app ([5]; versus linoleic acid, 25 μM 23d): 1.84 ± 0.25 µM/s
Vmax^app ([5]; versus linoleic acid, 50 μM 23d): 1.47 ± 0.16 µM/s
modulation of h-5-LOX activity toward arachidonic acid [6]: no modulation; also recorded: no effect

Oc1ccccc1-c1nc2ccccc2o1 [Compound 25, 2-(benzo[d]oxazol-2-yl)phenol]
effect on h-5-LOX activity (in words) [1]: did not inhibit; also recorded: no inhibition

CCCCC/C=C\C/C=C\CCCCCCCC(=O)O [linoleic acid]
Km ([5]; read-out: Km of the substrate for h-5-LOX, no modulator): 600 µM
